Measurements taken from ChEMBL document CHEMBL1949660 (Bioorg Med Chem Lett, 2012).

What was measured:
Histamine H3 receptor [1] = biological target: Histamine H3 receptor (Rattus norvegicus, UniProt Q9QYN8); assay: Displacement of [3H]NAMH from rat histamine H3 receptor expressed in CHO cells; assay type: cell-based
Summary of the method: (§1)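 Radioligand displacement of [³H]NAMH from membranes isolated from CHO cells transfected with cloned human H₃ or rat H₃ receptors.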

Histamine H3 receptor [2] = biological target: Histamine H3 receptor (Homo sapiens, UniProt Q9Y5N1); assay: Displacement of [3H]NAMH from human histamine H3 receptor expressed in CHO cells; assay type: cell-based; summary of the method: as §1
[3] = biological target: Voltage-gated inwardly rectifying potassium channel KCNH2 (Homo sapiens, UniProt Q12809); assay: Inhibition of human Erg by patch clamp assay
[4] = Oral bioavailability in rat at 5 mg/kg; assay type: ADME, organism-based; conditions: in vivo
Summary of the method: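 Rat PK: iv dose with vehicle 3% DMSO, 30% solutol, 67% phosphate buffered saline. Oral 5 mg/kg dose with vehicle 50% Tween 80, 40% propylene carbonate, 10% propylene glycol.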

Sequence of Histamine H3 receptor (Rattus norvegicus, UniProt Q9QYN8) (Q9QYN8 whole entry): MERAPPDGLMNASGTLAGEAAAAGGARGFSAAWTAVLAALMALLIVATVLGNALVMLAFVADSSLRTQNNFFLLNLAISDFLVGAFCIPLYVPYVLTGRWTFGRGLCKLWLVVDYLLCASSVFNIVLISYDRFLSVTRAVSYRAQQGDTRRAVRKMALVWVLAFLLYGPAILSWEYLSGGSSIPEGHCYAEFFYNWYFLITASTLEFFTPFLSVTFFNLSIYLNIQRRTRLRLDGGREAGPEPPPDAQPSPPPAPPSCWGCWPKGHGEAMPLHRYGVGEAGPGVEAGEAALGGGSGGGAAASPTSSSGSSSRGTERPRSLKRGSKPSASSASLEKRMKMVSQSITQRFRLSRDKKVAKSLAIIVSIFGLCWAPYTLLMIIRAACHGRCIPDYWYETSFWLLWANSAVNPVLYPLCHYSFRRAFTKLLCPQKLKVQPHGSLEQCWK
Sequence of Histamine H3 receptor (Homo sapiens, UniProt Q9Y5N1) (Q9Y5N1 whole entry): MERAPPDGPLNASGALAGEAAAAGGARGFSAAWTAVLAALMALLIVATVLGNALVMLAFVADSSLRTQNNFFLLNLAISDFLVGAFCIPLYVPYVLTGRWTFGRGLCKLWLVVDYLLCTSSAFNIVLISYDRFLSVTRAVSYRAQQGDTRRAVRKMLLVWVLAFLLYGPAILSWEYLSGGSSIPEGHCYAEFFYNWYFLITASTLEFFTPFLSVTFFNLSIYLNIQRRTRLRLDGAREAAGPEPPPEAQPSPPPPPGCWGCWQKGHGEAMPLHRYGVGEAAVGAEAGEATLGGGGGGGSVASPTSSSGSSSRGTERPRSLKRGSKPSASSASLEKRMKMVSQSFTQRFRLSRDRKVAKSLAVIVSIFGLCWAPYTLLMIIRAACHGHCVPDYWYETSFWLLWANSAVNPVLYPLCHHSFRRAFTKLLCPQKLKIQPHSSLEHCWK
Sequence of Voltage-gated inwardly rectifying potassium channel KCNH2 (Q12809 whole entry): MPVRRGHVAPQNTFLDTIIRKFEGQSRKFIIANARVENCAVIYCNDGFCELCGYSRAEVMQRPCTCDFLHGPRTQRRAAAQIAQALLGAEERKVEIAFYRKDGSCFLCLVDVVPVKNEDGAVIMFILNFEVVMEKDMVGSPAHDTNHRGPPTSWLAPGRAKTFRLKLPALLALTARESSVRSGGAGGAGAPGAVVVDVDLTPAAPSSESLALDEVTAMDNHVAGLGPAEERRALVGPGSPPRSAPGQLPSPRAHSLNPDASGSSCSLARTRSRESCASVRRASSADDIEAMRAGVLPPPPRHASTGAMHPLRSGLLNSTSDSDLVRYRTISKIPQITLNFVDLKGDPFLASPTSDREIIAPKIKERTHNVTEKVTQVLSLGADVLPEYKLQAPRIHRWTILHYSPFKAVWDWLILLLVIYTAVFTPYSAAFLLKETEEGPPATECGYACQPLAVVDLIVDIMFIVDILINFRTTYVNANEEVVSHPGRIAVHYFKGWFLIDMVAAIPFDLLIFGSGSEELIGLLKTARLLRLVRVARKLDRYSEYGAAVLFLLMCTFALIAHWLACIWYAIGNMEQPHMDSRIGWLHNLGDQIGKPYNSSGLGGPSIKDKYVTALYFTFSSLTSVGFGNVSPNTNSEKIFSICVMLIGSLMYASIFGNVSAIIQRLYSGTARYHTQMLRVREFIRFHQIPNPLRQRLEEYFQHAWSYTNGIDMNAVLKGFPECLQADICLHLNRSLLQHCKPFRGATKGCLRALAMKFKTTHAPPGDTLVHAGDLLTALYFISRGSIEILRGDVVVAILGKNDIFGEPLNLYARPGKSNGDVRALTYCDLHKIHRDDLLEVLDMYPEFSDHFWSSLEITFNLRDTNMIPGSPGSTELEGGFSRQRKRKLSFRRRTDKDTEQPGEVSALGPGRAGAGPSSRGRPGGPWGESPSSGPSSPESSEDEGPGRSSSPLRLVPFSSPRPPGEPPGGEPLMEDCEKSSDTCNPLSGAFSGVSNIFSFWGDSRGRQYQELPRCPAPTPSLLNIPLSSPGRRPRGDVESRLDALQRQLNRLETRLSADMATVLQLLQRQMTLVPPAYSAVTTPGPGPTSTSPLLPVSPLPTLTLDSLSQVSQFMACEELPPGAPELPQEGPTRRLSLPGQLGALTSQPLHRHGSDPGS

Ki (Histamine H3 receptor [1]) [µM] | Ki (Histamine H3 receptor [2]) [µM] | bioavailability [4] [%] | Compound | IC50 [3] [µM]
0.0086 | 0.0018 | – | Cn1nc(-c2ccc(OC3CCN(C4CCC4)CC3)nc2)ccc1=O | –
0.019 | 0.0063 | 21 | O=c1ccc(-c2ccc(OC3CCN(C4CCC4)CC3)nc2)n[nH]1 | 9
0.082 | 0.034 | – | O=c1ccc(-c2ccc(OC3CCN(C4CCC4)CC3)nc2)nn1-c1ccccn1 | –
– | 0.0027 | – | Cn1nc(-c2ccc(OC3CCN(C4CCCC4)CC3)cc2)ccc1=O | –
0.046 | 0.0092 | – | CC(C)N1CCC(Oc2ccc(-c3ccc(=O)n(C)n3)cc2)CC1 | –
